Test results: ChEMBL document CHEMBL3112515, “Discovery of novel 6,7-disubstituted-4-phenoxyquinoline derivatives bearing 5-(aminomethylene)pyrimidine-2,4,6-trione moiety as c-Met kinase inhibitors” (Bioorg Med Chem, 2014)

Key:
[1] = Cytotoxicity against human H460 cells after 72 hrs by MTT assay; details: NCI-H460, 72 h
[2] = test system: HT-29; assay: Cytotoxicity against human HT-29 cells after 72 hrs by MTT assay; details: HT-29, 72 h
[3] = Cytotoxicity against human U87MG cells after 72 hrs by MTT assay; type: functional, cell-based, U-87MG ATCC; details: U-87 MG
Summary of the method: (§1)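 Cells were grown in MEM with 10% FBS and seeded at about 4×10^3 cells per well, then held 24 h at 37 °C in 5% CO2. Compounds were added and the cells cultured 72 h. MTT was added to 5 µg/mL final for 4 h at 37 °C, and the formazan was dissolved in DMSO. IC50 is the mean of three determinations.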

[4] = Cytotoxicity against human MKN45 cells after 72 hrs by MTT assay; details: MKN-45, 72 h
[5] = biological target: Hepatocyte growth factor receptor (Homo sapiens, UniProt P08581); assay: Inhibition of c-Met (unknown origin) using poly (Glu, Tyr) 4:1 after 30 mins by HTRF assay
[6] = test system: A549; assay: Cytotoxicity against human A549 cells after 72 hrs by MTT assay; type: functional, cell-based; details: A549, 72 h; summary of the method: as §1

Row | SMILES | IC50 [1] [nM] | IC50 [2] [nM] | IC50 [3] [nM] | IC50 [4] [nM] | IC50 [5] [nM] | IC50 [6] [nM]
1 | COc1cc2c(Oc3ccc(N/C=C4\C(=O)NC(=O)N(c5ccc(C)cc5)C4=O)cc3F)ccnc2cc1OCCCN1CCOCC1 | 61 | 180 | 8500 | 210 | 2.16 | 110
2 | COc1cc2c(Oc3ccc(N/C=C4\C(=O)NC(=O)N(c5ccccc5)C4=O)cc3F)ccnc2cc1OCCCN1CCOCC1 | 260 | 350 | 4800 | 310 | 4.57 | 930
3 | COc1cc(N2C(=O)NC(=O)/C(=C\Nc3ccc(Oc4ccnc5cc(OCCCN6CCCC6)c(OC)cc45)c(F)c3)C2=O)c(OC)cc1Cl | 710 | 9400 | 2800 | 350 | 16.8 | 380
4 | COc1cc2c(Oc3ccc(N/C=C4\C(=O)NC(=O)N(c5ccccc5C(F)(F)F)C4=O)cc3F)ccnc2cc1OCCCN1CCOCC1 | 2300 | 3700 |  | 18400 | 21.2 | 
5 | COc1cc2c(Oc3ccc(N/C=C4\C(=O)NC(=O)N(c5c(C)cccc5C)C4=O)cc3F)ccnc2cc1OCCCN1CCCC1 | 160 | 120 | 1240 | 900 | 2.35 | 230
6 | COc1cc2c(Oc3ccc(N/C=C4\C(=O)NC(=O)N(c5ccc(F)cc5F)C4=O)cc3F)ccnc2cc1OCCCN1CCCCC1 | 1100 | 420 |  | 3900 | 9.27 | 
7 | COc1cc2c(Oc3ccc(N/C=C4\C(=O)NC(=O)N(c5ccccc5C(F)(F)F)C4=O)cc3F)ccnc2cc1OCCCN1CCCC1 | 360 | 370 |  | 1400 | 7.51 | 
8 | COc1cc2c(Oc3ccc(N/C=C4\C(=O)NC(=O)N(c5ccccc5)C4=O)cc3F)ccnc2cc1OCCCN1CCN(C)CC1 | 290 | 190 |  | 520 | 3.29 | 
9 | COc1cc2c(Oc3ccc(N/C=C4\C(=O)NC(=O)N(c5c(C)cccc5C)C4=O)cc3F)ccnc2cc1OCCCN1CCC(C)CC1 | 150 | 120 |  | 130 | 2.83 | 
10 | COc1cc2c(Oc3ccc(N/C=C4\C(=O)NC(=O)N(c5c(C)cccc5C)C4=O)cc3F)ccnc2cc1OCCCN1CCOCC1 | 85 | 140 | 7100 | 5500 | 3.03 | 2200
11 | COc1cc2c(Oc3ccc(N/C=C4\C(=O)NC(=O)N(c5ccccc5)C4=O)cc3F)ccnc2cc1OCCCN1CCCC1 | 290 | 200 |  | 210 | 3.36 | 
12 | COc1cc2c(Oc3ccc(N/C=C4\C(=O)NC(=O)N(c5ccc(F)cc5F)C4=O)cc3F)ccnc2cc1OCCCN1CCCC1 | 240 | 710 |  | 2800 | 12.4 | 
13 | COc1cc2c(Oc3ccc(N/C=C4\C(=O)NC(=O)N(c5ccc(C)cc5)C4=O)cc3F)ccnc2cc1OCCCN1CCC(C)CC1 | 59 | 140 | 920 | 56 | 1.64 | 990
14 | COc1cc2c(Oc3ccc(N/C=C4\C(=O)NC(=O)N(c5ccc(F)c(Cl)c5)C4=O)cc3F)ccnc2cc1OCCCN1CCCC1 | 54 | 190 | 680 | 72 | 2.38 | 190
15 | COc1cc2c(Oc3ccc(N/C=C4\C(=O)NC(=O)N(c5ccc(F)cc5F)C4=O)cc3F)ccnc2cc1OCCCN1CCN(C)CC1 | 1170 | 1500 | 1600 | 510 | 8.35 | 380
16 | COc1cc2c(Oc3ccc(N/C=C4\C(=O)NC(=O)N(c5ccc(F)c(Cl)c5)C4=O)cc3F)ccnc2cc1OCCCN1CCCCC1 | 80 | 200 | 1000 | 40 | 3.15 | 180
17 | COc1cc2c(Oc3ccc(N/C=C4\C(=O)NC(=O)N(c5ccc(F)c(Cl)c5)C4=O)cc3F)ccnc2cc1OCCCN1CCC(C)CC1 | 87 | 150 |  | 65 | 4.82 | 
18 | COc1cc(N2C(=O)NC(=O)/C(=C\Nc3ccc(Oc4ccnc5cc(OCCCN6CCOCC6)c(OC)cc45)c(F)c3)C2=O)c(OC)cc1Cl | 540 | 1300 |  | 2400 | 32.8 | 
19 | COc1cc2c(Oc3ccc(N/C=C4\C(=O)NC(=O)N(c5ccc(F)cc5F)C4=O)cc3F)ccnc2cc1OCCCN1CCOCC1 | 850 | 560 |  | 780 | 12.4 | 
20 | COc1cc2c(Oc3ccc(N/C=C4\C(=O)NC(=O)N(c5ccc(F)cc5)C4=O)cc3F)ccnc2cc1OCCCN1CCOCC1 | 120 | 240 |  | 740 | 3.58 | 

Row | SMILES | IC50 [1] [nM] | IC50 [2] [nM] | IC50 [3] [nM] | IC50 [4] [nM] | IC50 [5] [nM] | IC50 [6] [nM]
21 | COc1cc(N2C(=O)NC(=O)/C(=C\Nc3ccc(Oc4ccnc5cc(OCCCN6CCN(C)CC6)c(OC)cc45)c(F)c3)C2=O)c(OC)cc1Cl | 1800 | 7700 |  | 480 | 24.7 | 
22 | COc1cc(N2C(=O)NC(=O)/C(=C\Nc3ccc(Oc4ccnc5cc(OCCCN6CCC(C)CC6)c(OC)cc45)c(F)c3)C2=O)c(OC)cc1Cl | 570 | 630 | 3400 | 460 | 19.2 | 640
23 | COc1cc2c(Oc3ccc(N/C=C4\C(=O)NC(=O)N(c5ccc(F)cc5)C4=O)cc3F)ccnc2cc1OCCCN1CCCC1 | 620 | 490 |  | 1200 | 2.68 | 
24 | COc1cc2c(Oc3ccc(N/C=C4\C(=O)NC(=O)N(c5ccc(F)c(Cl)c5)C4=O)cc3F)ccnc2cc1OCCCN1CCN(C)CC1 | 76 | 150 | 750 | 66 | 3.15 | 310
25 | COc1cc2c(Oc3ccc(N/C=C4\C(=O)NC(=O)N(c5ccccc5)C4=O)cc3F)ccnc2cc1OCCCN1CCCCC1 | 220 | 160 | 1300 | 280 | 4.31 | 510
26 | COc1cc2c(Oc3ccc(N/C=C4\C(=O)NC(=O)N(c5ccc(F)c(Cl)c5)C4=O)cc3F)ccnc2cc1OCCCN1CCOCC1 | 120 | 280 | 580 | 110 | 5.14 | 270
27 | COc1cc2c(Oc3ccc(N/C=C4\C(=O)NC(=O)N(c5c(C)cccc5C)C4=O)cc3F)ccnc2cc1OCCCN1CCN(C)CC1 | 170 | 260 |  | 450 | 3.26 | 
28 | COc1cc2c(Oc3ccc(N/C=C4\C(=O)NC(=O)N(c5ccccc5C(F)(F)F)C4=O)cc3F)ccnc2cc1OCCCN1CCC(C)CC1 | 380 | 600 |  | 310 | 18.3 | 
29 | COc1cc2c(Oc3ccc(N/C=C4\C(=O)NC(=O)N(c5ccc(F)cc5)C4=O)cc3F)ccnc2cc1OCCCN1CCCCC1 | 160 | 140 |  | 480 | 3.64 | 
30 | COc1cc2c(Oc3ccc(N/C=C4\C(=O)NC(=O)N(c5ccccc5C(F)(F)F)C4=O)cc3F)ccnc2cc1OCCCN1CCN(C)CC1 | 4200 | 7300 |  | 3500 | 8.14 | 
31 | COc1cc2c(Oc3ccc(N/C=C4\C(=O)NC(=O)N(c5ccc(F)cc5)C4=O)cc3F)ccnc2cc1OCCCN1CCN(C)CC1 | 120 | 310 |  | 120 | 3.15 | 510
32 | COc1cc2c(Oc3ccc(N/C=C4\C(=O)NC(=O)N(c5ccc(C)cc5)C4=O)cc3F)ccnc2cc1OCCCN1CCN(C)CC1 | 70 | 490 | 3200 | 160 | 2.68 | 430
33 | COc1cc2c(Oc3ccc(N/C=C4\C(=O)NC(=O)N(c5c(C)cccc5C)C4=O)cc3F)ccnc2cc1OCCCN1CCCCC1 | 160 | 200 | 1200 | 490 | 3.72 | 310
34 | COc1cc2c(Oc3ccc(N/C=C4\C(=O)NC(=O)N(c5ccccc5)C4=O)cc3F)ccnc2cc1OCCCN1CCC(C)CC1 | 170 | 280 | 1420 | 46 | 3.84 | 390
35 | COc1cc2c(Oc3ccc(N/C=C4\C(=O)NC(=O)N(c5ccc(F)cc5F)C4=O)cc3F)ccnc2cc1OCCCN1CCC(C)CC1 | 260 | 5100 |  | 460 | 16 | 
36 | COc1cc(N2C(=O)NC(=O)/C(=C\Nc3ccc(Oc4ccnc5cc(OCCCN6CCCCC6)c(OC)cc45)c(F)c3)C2=O)c(OC)cc1Cl | 1200 | 2600 |  | 1970 | 27.9 | 
37 | COc1cc2c(Oc3ccc(N/C=C4\C(=O)NC(=O)N(c5ccc(C)cc5)C4=O)cc3F)ccnc2cc1OCCCN1CCCCC1 | 100 | 120 | 1500 | 190 | 2.58 | 380
38 | COc1cc2c(Oc3ccc(N/C=C4\C(=O)NC(=O)N(c5ccc(F)cc5)C4=O)cc3F)ccnc2cc1OCCCN1CCC(C)CC1 | 110 | 220 | 3200 | 120 | 3.09 | 350
39 | COc1cc2c(Oc3ccc(N/C=C4\C(=O)NC(=O)N(c5ccccc5C(F)(F)F)C4=O)cc3F)ccnc2cc1OCCCN1CCCCC1 | 930 | 1300 |  | 100 | 18.5 | 
